Calls of active or inactive are those of the source. The calls are words filed in the database; no cut-off is given here.
Legend:
[1] = biological target: T1, 3',5'-cyclic-AMP phosphodiesterase 4D (Homo sapiens, UniProt Q08499); test: Inhibition of PDE4D2 (unknown origin) at 10 uM
[2] = Genotoxicity against human HTLA-230 cells assessed as phosphorylation of histone H2AX at 100 uM after 24 hrs by Western blot analysis; assay type: toxicity, cell-based; details: htla-230, 24 h
[3] = biological target: T1, 3',5'-cyclic-AMP phosphodiesterase 4D; test: Inhibition of PDE4D3 (unknown origin) at 10 uM
In short: (§1)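 Recombinant PDE4 isoform enzyme activity measured with compound at 10 μM, in duplicate; result given as % inhibition relative to control activity. PDE4D3 is recombinant human, expressed in a baculoviral system.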

[4] = species on record: Homo sapiens; test: Selectivity ratio of IC50 PDE4B2 (unknown origin) for to IC50 for ecombinant human PDE4D3 expressed in baculoviral system
[5] = biological target: T2, 3',5'-cyclic-AMP phosphodiesterase 4B (Homo sapiens, UniProt Q07343); test: Inhibition of PDE4B2 (unknown origin) at 10 uM; in short: as §1
T2 sequence (Q07343 whole entry): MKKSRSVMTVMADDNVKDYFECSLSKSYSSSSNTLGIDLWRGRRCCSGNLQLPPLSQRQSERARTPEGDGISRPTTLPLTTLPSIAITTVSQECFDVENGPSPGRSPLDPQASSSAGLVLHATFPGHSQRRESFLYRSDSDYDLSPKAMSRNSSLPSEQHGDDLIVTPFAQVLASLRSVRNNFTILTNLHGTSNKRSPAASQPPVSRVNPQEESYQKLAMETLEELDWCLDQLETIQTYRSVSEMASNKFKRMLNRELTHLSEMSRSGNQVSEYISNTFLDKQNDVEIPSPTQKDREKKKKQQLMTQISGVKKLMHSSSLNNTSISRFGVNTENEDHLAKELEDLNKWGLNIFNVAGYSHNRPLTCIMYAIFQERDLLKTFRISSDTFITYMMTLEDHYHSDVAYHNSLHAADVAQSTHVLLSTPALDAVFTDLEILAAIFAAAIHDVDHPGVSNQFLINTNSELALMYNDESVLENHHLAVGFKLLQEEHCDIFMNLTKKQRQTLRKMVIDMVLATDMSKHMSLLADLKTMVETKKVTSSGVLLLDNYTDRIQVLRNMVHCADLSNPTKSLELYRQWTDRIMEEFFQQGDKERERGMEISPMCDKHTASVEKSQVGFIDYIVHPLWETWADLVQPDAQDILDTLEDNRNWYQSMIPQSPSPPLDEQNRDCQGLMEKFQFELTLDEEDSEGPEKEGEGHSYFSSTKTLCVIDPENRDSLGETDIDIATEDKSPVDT

[6] = Cytotoxicity against human HTLA-230 cells at 100 uM after 24 hrs by lactate dehydrogenase release assay; assay type: cell-based; details: htla-230, 24 h
In short: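 HTLA human neuronal cells exposed 24 h to 100 μM test compound; cytotoxicity read as lactate-dehydrogenase release.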

[7] = biological target: T1, 3',5'-cyclic-AMP phosphodiesterase 4D; test: Inhibition of recombinant human PDE4D3 expressed in baculoviral system at 10 uM; in short: as §1
[8] = biological target: T1, 3',5'-cyclic-AMP phosphodiesterase 4D; test: Inhibition of PDE4D1 (unknown origin) at 10 uM
[9] = biological target: T1, 3',5'-cyclic-AMP phosphodiesterase 4D; test: Inhibition of recombinant human PDE4D3 expressed in baculoviral system
In short: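 Recombinant PDE4 isoform enzyme (PDE4D3: recombinant human, baculoviral expression) tested at five concentrations over 5 × 10−8–10−4 M, in duplicate. IC50 obtained by nonlinear regression of the inhibition curve with Hill equation fitting.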

[10] = biological target: 3',5'-cyclic-AMP phosphodiesterase 4A (Homo sapiens) (UniProt P27815); test: Inhibition of PDE4A4 (unknown origin) at 10 uM; in short: as §1
3',5'-cyclic-AMP phosphodiesterase 4A (Homo sapiens), sequence (P27815 whole entry): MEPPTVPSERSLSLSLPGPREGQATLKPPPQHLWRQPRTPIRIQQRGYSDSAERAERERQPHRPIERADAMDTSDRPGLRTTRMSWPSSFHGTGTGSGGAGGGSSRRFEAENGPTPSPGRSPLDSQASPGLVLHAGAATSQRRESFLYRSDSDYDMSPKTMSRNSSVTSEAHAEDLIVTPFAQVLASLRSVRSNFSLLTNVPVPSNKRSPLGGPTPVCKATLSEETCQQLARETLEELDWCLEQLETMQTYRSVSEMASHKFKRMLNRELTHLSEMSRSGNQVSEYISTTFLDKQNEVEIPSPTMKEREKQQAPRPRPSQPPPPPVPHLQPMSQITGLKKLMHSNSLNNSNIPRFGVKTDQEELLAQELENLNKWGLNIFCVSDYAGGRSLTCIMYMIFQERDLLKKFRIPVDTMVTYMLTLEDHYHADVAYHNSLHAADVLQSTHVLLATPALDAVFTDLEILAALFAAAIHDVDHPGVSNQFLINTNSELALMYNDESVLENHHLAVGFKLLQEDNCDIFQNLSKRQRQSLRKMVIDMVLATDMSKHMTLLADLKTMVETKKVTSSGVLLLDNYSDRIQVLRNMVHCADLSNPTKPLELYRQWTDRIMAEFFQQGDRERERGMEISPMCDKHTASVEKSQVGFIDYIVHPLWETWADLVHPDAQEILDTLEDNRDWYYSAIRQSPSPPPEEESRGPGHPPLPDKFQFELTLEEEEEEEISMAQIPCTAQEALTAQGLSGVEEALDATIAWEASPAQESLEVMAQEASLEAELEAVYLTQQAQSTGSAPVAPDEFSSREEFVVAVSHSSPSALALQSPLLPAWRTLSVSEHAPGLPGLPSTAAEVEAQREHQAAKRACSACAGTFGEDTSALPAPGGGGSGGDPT

[11] = biological target: T2, 3',5'-cyclic-AMP phosphodiesterase 4B; test: Inhibition of PDE4B2 (unknown origin)
[12] = biological target: T1, 3',5'-cyclic-AMP phosphodiesterase 4D; test: Inhibition of PDE4D3 in human HTLA230 cells assessed as accumulation of intracellular cAMP pretreated at 100 uM for 10 min before forskolin addition measured after 20 mins by enzyme immunoassay; assay type: cell-based
In short: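 cAMP accumulation in HTLA cells treated 30 min with compound. Where indicated, forskolin was added during the last 20 min to raise basal cAMP. Intracellular cAMP measured by cAMP-specific enzymatic immunoassay.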

T1 sequence (Q08499 whole entry): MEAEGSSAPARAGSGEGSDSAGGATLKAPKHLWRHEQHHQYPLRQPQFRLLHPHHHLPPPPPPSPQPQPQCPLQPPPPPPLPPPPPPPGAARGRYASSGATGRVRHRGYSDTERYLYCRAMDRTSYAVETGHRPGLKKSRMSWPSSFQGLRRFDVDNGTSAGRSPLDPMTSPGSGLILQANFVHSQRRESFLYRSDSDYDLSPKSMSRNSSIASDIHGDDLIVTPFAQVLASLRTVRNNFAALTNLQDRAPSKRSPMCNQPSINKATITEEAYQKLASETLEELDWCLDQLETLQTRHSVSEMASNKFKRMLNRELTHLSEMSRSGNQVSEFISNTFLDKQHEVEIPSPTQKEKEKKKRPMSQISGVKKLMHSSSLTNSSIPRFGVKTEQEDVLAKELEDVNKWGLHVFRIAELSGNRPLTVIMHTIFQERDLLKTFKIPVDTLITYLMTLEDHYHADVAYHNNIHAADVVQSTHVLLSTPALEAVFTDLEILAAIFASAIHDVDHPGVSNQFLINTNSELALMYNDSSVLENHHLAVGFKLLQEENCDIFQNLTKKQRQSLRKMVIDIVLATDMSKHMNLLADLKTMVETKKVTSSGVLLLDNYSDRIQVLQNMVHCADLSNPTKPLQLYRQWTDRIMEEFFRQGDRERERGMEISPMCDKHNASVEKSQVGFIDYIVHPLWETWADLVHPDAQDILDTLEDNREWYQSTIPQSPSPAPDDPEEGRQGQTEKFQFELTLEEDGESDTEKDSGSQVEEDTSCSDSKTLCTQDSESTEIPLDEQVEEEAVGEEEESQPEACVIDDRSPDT

## COc1ccc(/C=N/OCC(O)CNN2CC(C)OC(C)C2)cc1OC1CCCC1 (stereo not given)
[1]
  inhibition: 74%
[2]
  Activity: Non-toxic
[3]
  inhibition: 80%
[4]
  Ratio IC50: 90
[5]
  inhibition: 51%
[6]
  Activity: 0.75%
[7]
  inhibition: 80%
[8]
  inhibition: 65%
[9]
  IC50: 0.21 µM
[10]
  inhibition: 41%
[11]
  IC50: 18 µM

## COc1ccc(/C=N/N2CC(C)OC(C)C2)cc1OC1CCCC1 (stereo not given)
[1]
  inhibition: 53%
[2]
  Activity: Non-toxic
[3]
  inhibition: 75%
[5]
  inhibition: 47%
[6]
  Activity: 0.01%
[7]
  inhibition: 75%
[8]
  inhibition: 68%
[9]
  IC50: 1.55 µM
[10]
  inhibition: 29%

## COc1ccc(C(=O)N2CC(C)OC(C)C2)cc1OC1CCCC1 (stereo not given)
[1]
  inhibition: 9%
[3]
  inhibition: 31%
[7]
  inhibition: 31%
[8]
  inhibition: 18%

## COc1ccc(CCC(=O)N2CCOCC2)cc1OC1CCCC1
[7]
  inhibition: 7%

## COc1ccc(CCC(=O)N2CCC(O)CC2)cc1OC1CCCC1
[7]
  inhibition: 12%

## COc1ccc(/C=C/C(=O)N2CCOCC2)cc1OC1CCCC1
[7]
  inhibition: 25%

## COc1ccc(CCC(=O)N2CC(C)OC(C)C2)cc1OC1CCCC1 (stereo not given)
[7]
  inhibition: 10%

## COc1ccc(C(=O)N2CCOCC2)cc1OC1CCCC1
[7]
  inhibition: 45%

## COc1ccc(/C=C/C(=O)N2CC(C)OC(C)C2)cc1OC1CCCC1 (stereo not given)
[7]
  inhibition: 16%

## COc1ccc(/C=N/OCC(CN2CCC(OC(C)=O)CC2)OC(C)=O)cc1OC1CCCC1 (stereo not given)
[7]
  inhibition: 12%

## COc1ccc(/C=N/OCC(=O)N2CCC(O)CC2)cc1OC1CCCC1
[7]
  inhibition: 30%

## COc1ccc(/C=N/N2CCOCC2)cc1OC1CCCC1
[1]
  inhibition: 62%
[2]
  Activity: Non-toxic
[3]
  inhibition: 83%
[4]
  Ratio IC50: 2.6
[5]
  inhibition: 62%
[6]
  Activity: 0.04%
[7]
  inhibition: 83%
[8]
  inhibition: 75%
[9]
  IC50: 0.66 µM
[10]
  inhibition: 41%
[11]
  IC50: 1.6 µM

## COc1cc([C@@H]2c3cc4c(cc3[C@@H](O[C@@H]3O[C@@H]5CO[C@@H](C)O[C@H]5[C@H](O)[C@H]3O)[C@H]3COC(=O)[C@H]23)OCO4)cc(OC)c1O [ETOPOSIDE]
[2]
  Activity: Toxic

## COc1ccc(/C=N/OCCC(=O)N2CC(C)OC(C)C2)cc1OC1CCCC1 (stereo not given)
[7]
  inhibition: 24%

## COc1ccc(/C=N/OCC(O)CN2CCC(O)CC2)cc1OC1CCCC1 (stereo not given)
[12]
  inhibition: Active
[2]
  Activity: Non-toxic
[3]
  inhibition: 65%
[5]
  inhibition: 5%
[6]
  Activity: 1.2%
[7]
  inhibition: 65%
[9]
  IC50: 1.79 µM
[10]
  inhibition: 10%

## COc1ccc(C(=O)N2CCC(O)CC2)cc1OC1CCCC1
[7]
  inhibition: 20%

## COc1ccc(/C=C/C(=O)N2CCC(O)CC2)cc1OC1CCCC1
[7]
  inhibition: 22%

## COc1ccc(C(=O)NN2CCOCC2)cc1OC1CCCC1
[1]
  inhibition: 32%
[3]
  inhibition: 32%
[7]
  inhibition: 32%
[8]
  inhibition: 49%

## COc1ccc(/C=N/OCC(=O)N2CC(C)OC(C)C2)cc1OC1CCCC1 (stereo not given)
[2]
  Activity: Non-toxic
[6]
  Activity: 0.14%

## COc1ccc(C(=O)NN2CC(C)OC(C)C2)cc1OC1CCCC1 (stereo not given)
[7]
  inhibition: 0%

## COc1ccc(/C=N/OCC(O)CNN2CCOCC2)cc1OC1CCCC1 (stereo not given)
[2]
  Activity: Non-toxic
[3]
  inhibition: 56%
[5]
  inhibition: 34%
[6]
  Activity: 0.01%
[7]
  inhibition: 56%
[9]
  IC50: 1.26 µM
[10]
  inhibition: 33%

## COc1ccc(/C=N/OCCC(=O)N2CCOCC2)cc1OC1CCCC1
[7]
  inhibition: 49%
